Measurements taken from ChEMBL document CHEMBL1240515, “Discovery of mitogen-activated protein kinase-interacting kinase 1 inhibitors by a comprehensive fragment-oriented virtual screening approach” (J Med Chem, 2010).
Blank lines part the entries; values can stand above or below the molecule they belong to.

Tests used:
[1] = biological target: T1, MAP kinase-interacting serine/threonine-protein kinase 1 (Homo sapiens, UniProt Q9BUB5); assay: Inhibition of MNK1
Target sequence in this assay (Q9BUB5 whole entry): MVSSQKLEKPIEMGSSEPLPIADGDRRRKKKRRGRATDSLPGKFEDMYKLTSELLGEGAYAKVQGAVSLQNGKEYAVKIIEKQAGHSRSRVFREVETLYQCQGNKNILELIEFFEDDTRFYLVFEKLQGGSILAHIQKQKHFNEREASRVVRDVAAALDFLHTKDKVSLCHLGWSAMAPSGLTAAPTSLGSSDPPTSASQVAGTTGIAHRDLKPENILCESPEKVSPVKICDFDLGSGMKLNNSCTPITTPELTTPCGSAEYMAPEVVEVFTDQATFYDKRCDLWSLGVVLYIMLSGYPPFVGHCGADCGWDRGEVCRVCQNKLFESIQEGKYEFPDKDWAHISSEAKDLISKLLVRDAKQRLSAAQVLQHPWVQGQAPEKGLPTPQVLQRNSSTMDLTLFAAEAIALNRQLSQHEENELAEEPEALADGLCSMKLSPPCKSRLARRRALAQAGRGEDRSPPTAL

[2] = biological target: Ribosomal protein S6 kinase alpha-1 (Homo sapiens) (UniProt Q15418); assay: Inhibition of RPS6KA1 at 5 uM
Method in brief: (§1)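 Single-concentration panel run at an outside kinase screening provider. The compound was tested at 5 μM in duplicate.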

[3] = biological target: Platelet-derived growth factor receptor alpha (Homo sapiens) (UniProt P16234); assay: Inhibition of PDGFRalpha at 5 uM; method in brief: as §1
[4] = biological target: Mast/stem cell growth factor receptor Kit (Homo sapiens) (UniProt P10721); assay: Inhibition of KIT at 5 uM; method in brief: as §1
[5] = biological target: Receptor-type tyrosine-protein kinase FLT3 (Homo sapiens) (UniProt P36888); assay: Inhibition of FLT3 at 5 uM; method in brief: as §1
[6] = biological target: Hepatocyte growth factor receptor (Homo sapiens) (UniProt P08581); assay: Inhibition of MET at 5 uM; method in brief: as §1
[7] = biological target: T1, MAP kinase-interacting serine/threonine-protein kinase 1; assay: Inhibition of MNK1 at 5 uM
Method in brief: (§2)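 Recombinant MNK1 (4 μg/mL) or MNK2 (0.7 μg/mL) final. Reaction contained 100 μM ATP and 300 μM eIF4E-derived peptide, run 60 min at 30 °C. ADP was detected by resorufin fluorescence. Tested at 5 μM in duplicate.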
Target sequence in this assay (Q9BUB5 whole entry, looked up): as the sequence (Q9BUB5 whole entry) above

[8] = biological target: RAC-alpha serine/threonine-protein kinase (Homo sapiens) (UniProt P31749); assay: Inhibition of AKT1 at 5 uM; method in brief: as §1
[9] = biological target: Serine/threonine-protein kinase Sgk1 (Homo sapiens) (UniProt O00141); assay: Inhibition of SGK1 at 5 uM; method in brief: as §1
Sequence of Serine/threonine-protein kinase Sgk1 (Homo sapiens) (O00141 whole entry): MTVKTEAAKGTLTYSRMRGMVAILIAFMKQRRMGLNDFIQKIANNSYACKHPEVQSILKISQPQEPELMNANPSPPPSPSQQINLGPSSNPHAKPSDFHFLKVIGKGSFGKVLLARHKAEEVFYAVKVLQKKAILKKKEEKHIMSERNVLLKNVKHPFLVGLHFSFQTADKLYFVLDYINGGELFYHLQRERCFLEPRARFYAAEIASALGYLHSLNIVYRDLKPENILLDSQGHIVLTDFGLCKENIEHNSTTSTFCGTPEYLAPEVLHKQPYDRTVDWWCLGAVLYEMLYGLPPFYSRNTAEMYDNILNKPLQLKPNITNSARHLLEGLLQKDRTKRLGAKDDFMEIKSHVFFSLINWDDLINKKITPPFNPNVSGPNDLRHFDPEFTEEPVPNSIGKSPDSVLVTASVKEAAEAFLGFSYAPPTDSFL

[10] = biological target: Dual specificity mitogen-activated protein kinase kinase 1 (Homo sapiens) (UniProt Q02750); assay: Inhibition of MEK1 at 5 uM; method in brief: as §1
[11] = biological target: Insulin-like growth factor 1 receptor (Homo sapiens) (UniProt P08069); assay: Inhibition of IGF1R at 5 uM; method in brief: as §1
[12] = biological target: Focal adhesion kinase 1 (Homo sapiens) (UniProt Q05397); assay: Inhibition of FAK at 5 uM; method in brief: as §1
Sequence of Focal adhesion kinase 1 (Homo sapiens) (Q05397 2-1052 limits assumed): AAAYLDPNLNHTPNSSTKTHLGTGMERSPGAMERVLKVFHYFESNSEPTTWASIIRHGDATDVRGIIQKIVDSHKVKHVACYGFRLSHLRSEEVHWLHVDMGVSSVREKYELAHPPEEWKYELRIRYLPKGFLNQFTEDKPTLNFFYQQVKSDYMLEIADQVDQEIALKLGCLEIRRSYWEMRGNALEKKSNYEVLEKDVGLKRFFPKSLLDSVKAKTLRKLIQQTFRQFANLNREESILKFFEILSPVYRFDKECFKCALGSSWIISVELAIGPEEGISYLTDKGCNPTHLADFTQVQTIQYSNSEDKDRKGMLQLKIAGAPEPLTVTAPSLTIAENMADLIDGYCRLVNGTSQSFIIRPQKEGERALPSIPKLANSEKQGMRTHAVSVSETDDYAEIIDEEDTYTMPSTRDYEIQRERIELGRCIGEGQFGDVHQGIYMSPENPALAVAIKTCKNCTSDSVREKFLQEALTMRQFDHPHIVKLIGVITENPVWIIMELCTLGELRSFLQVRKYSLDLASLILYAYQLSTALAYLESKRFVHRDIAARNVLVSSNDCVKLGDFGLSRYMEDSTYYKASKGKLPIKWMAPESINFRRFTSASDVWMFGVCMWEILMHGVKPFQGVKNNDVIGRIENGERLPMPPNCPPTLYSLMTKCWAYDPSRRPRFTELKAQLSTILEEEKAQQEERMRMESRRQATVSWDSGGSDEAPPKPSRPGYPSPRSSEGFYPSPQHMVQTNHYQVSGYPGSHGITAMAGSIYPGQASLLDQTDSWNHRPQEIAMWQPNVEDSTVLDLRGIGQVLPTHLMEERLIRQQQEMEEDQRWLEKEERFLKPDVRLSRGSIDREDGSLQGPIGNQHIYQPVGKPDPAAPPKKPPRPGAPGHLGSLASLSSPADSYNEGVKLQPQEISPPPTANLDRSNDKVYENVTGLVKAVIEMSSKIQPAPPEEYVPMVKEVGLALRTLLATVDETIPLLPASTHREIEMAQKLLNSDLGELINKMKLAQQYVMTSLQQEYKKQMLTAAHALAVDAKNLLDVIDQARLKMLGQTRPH

[13] = biological target: 3-phosphoinositide-dependent protein kinase 1 (Homo sapiens) (UniProt O15530); assay: Inhibition of PDK1 at 5 uM
[14] = biological target: Tyrosine-protein kinase JAK2 (Homo sapiens) (UniProt O60674); assay: Inhibition of JAK2 at 5 uM; method in brief: as §1
[15] = biological target: Inhibitor of nuclear factor kappa-B kinase subunit beta (Homo sapiens) (UniProt O14920); assay: Inhibition of IKK-beta at 5 uM; method in brief: as §1
[16] = biological target: Serine/threonine-protein kinase pim-2 (Homo sapiens) (UniProt Q9P1W9); assay: Inhibition of PIM2 at 5 uM; method in brief: as §1
[17] = biological target: Mitogen-activated protein kinase 3 (Homo sapiens) (UniProt P27361); assay: Inhibition of ERK1 at 5 uM; method in brief: as §1
Sequence of Mitogen-activated protein kinase 3 (Homo sapiens) (P27361 whole entry): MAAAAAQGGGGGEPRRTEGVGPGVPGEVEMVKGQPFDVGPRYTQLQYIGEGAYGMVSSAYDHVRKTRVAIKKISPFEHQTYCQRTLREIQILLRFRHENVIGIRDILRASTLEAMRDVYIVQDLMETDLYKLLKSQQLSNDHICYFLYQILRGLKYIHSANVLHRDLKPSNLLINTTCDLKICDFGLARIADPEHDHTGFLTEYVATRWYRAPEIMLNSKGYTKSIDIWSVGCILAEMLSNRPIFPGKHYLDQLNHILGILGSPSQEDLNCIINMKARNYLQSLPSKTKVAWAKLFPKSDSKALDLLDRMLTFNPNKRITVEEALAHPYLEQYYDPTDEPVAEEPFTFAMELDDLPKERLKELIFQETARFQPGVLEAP

[18] = biological target: Serine/threonine-protein kinase pim-1 (Homo sapiens) (UniProt P11309); assay: Inhibition of PIM1 at 5 uM; method in brief: as §1
[19] = biological target: Epidermal growth factor receptor (Homo sapiens) (UniProt P00533); assay: Inhibition of EGFR at 5 uM; method in brief: as §1
Sequence of Epidermal growth factor receptor (Homo sapiens) (P00533 whole entry): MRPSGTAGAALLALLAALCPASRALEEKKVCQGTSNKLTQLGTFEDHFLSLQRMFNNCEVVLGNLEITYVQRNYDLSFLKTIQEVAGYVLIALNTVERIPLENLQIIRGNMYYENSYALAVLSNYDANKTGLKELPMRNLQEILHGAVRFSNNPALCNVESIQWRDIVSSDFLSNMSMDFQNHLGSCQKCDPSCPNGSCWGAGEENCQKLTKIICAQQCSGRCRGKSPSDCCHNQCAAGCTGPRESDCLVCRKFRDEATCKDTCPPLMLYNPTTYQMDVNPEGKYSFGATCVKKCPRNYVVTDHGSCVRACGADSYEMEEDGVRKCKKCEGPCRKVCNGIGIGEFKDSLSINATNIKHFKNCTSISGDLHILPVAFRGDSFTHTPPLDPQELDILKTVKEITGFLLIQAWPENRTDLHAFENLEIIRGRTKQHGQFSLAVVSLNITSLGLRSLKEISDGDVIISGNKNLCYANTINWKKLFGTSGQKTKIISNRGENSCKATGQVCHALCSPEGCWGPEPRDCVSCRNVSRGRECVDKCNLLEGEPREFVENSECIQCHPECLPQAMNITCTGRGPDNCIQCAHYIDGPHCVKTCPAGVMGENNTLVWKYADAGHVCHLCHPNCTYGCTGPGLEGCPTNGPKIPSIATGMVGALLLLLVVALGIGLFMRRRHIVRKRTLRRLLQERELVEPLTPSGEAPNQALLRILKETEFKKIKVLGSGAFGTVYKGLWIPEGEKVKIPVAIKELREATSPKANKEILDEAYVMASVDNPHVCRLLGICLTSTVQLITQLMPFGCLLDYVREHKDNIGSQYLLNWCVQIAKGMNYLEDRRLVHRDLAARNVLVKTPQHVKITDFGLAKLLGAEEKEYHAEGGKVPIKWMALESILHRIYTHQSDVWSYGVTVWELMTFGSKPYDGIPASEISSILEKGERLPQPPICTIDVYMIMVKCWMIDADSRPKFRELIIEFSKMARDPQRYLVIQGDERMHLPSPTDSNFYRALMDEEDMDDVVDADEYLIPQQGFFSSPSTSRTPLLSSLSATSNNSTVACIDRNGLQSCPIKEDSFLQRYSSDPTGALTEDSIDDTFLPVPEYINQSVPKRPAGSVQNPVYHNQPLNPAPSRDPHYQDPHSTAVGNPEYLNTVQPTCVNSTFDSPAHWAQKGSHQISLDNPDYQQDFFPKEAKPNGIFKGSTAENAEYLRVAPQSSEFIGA

[20] = system: Serine/threonine-protein kinase B-raf (Homo sapiens), P15056 [V600E]; assay: Inhibition of B-RAFV600E at 5 uM; method in brief: as §1
[21] = biological target: NUAK family SNF1-like kinase 1 (Homo sapiens) (UniProt O60285); assay: Inhibition of ARK5 at 5 uM; method in brief: as §1
[22] = biological target: Fibroblast growth factor receptor 1 (Homo sapiens) (UniProt P11362); assay: Inhibition of FGFR1 at 5 uM; method in brief: as §1
[23] = biological target: Serine/threonine-protein kinase 4 (Homo sapiens) (UniProt Q13043); assay: Inhibition of MST1 at 5 uM; method in brief: as §1
Sequence of Serine/threonine-protein kinase 4 (Homo sapiens) (Q13043 whole entry, canonical isoform): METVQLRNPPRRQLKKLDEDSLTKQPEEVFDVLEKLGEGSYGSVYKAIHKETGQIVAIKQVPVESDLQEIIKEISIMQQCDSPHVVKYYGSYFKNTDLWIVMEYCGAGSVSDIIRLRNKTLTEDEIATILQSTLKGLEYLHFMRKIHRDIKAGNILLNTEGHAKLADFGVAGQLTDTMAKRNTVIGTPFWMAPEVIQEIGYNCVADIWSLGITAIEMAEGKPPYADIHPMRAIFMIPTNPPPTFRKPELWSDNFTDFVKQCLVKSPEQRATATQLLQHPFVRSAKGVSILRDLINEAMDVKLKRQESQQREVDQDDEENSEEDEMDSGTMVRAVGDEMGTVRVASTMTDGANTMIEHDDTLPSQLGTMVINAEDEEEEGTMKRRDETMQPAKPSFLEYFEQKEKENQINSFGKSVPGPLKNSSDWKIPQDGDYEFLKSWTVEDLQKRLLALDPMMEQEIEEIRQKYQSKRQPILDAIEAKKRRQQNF

[24] = biological target: Casein kinase I isoform alpha (Homo sapiens) (UniProt P48729); assay: Inhibition of CK1alpha1 at 5 uM; method in brief: as §1
[25] = biological target: Mitogen-activated protein kinase 14 (Homo sapiens) (UniProt Q16539); assay: Inhibition of p38alpha at 5 uM; method in brief: as §1
Sequence of Mitogen-activated protein kinase 14 (Homo sapiens) (Q16539 whole entry): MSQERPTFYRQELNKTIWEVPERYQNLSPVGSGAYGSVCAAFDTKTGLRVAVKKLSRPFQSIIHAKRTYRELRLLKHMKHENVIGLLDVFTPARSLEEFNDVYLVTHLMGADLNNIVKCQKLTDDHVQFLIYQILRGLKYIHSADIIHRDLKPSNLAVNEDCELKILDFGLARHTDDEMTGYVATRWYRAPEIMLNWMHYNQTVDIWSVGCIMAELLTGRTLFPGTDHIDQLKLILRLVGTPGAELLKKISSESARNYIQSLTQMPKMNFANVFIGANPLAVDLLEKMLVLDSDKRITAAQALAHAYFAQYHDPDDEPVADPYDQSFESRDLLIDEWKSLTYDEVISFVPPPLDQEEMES

[26] = biological target: Dual specificity tyrosine-phosphorylation-regulated kinase 1A (Homo sapiens) (UniProt Q13627); assay: Inhibition of DYRK1A at 5 uM; method in brief: as §1
[27] = biological target: T2, MAP kinase-interacting serine/threonine-protein kinase 2 (Homo sapiens, UniProt Q9HBH9); assay: Inhibition of MNK2 at 5 uM; method in brief: as §2
Target sequence in this assay (Q9HBH9 whole entry, looked up): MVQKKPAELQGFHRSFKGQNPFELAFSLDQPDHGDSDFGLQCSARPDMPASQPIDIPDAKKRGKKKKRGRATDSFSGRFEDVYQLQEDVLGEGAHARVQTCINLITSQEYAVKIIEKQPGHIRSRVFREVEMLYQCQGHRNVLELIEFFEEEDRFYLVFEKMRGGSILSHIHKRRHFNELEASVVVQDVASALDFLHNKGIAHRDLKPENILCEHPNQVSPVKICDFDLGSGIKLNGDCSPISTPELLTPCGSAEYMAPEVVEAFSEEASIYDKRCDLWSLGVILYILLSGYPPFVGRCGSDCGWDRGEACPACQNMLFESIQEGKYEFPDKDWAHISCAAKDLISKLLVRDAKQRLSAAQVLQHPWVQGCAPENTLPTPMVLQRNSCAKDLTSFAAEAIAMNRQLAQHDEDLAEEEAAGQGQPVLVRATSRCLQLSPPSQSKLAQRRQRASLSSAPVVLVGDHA

[28] = biological target: T2, MAP kinase-interacting serine/threonine-protein kinase 2; assay: Inhibition of MNK2
Target sequence in this assay (Q9HBH9 whole entry): as the sequence (Q9HBH9 whole entry, looked up) above

IC50 [1]: 6180 nM
SMILES: CC(C)CNc1nn2c(-c3ccncc3)cnc2s1

IC50 [1]: 4280 nM
SMILES: c1ccc(-c2cnc3ccc(NCCc4ccccn4)nn23)cc1

inhibition [2]: 11% | inhibition [3]: 1% | inhibition [4]: 7% | inhibition [5]: 0% | inhibition [6]: 1% | inhibition [7]: 87% | inhibition [8]: 0% | inhibition [9]: 7% | inhibition [10]: 5% | inhibition [11]: 3% | inhibition [12]: 15% | inhibition [13]: 0% | inhibition [14]: 0% | inhibition [15]: 6% | inhibition [16]: 1% | inhibition [17]: 0% | inhibition [18]: 4% | inhibition [19]: 1% | inhibition [20]: 9% | inhibition [21]: 3% | inhibition [22]: 8% | inhibition [23]: 0% | inhibition [24]: 10% | inhibition [25]: 2% | inhibition [26]: 0%
SMILES: c1cc(-c2cc(C3CCNCC3)n[nH]2)ccn1

IC50 [1]: 530 nM
SMILES: COc1cc2ncnc(Nc3cccc(Cl)c3)c2cc1OC [TYRPHOSTIN AG-1478]

IC50 [1]: 1700 nM
SMILES: CNc1cc2c(Nc3cccc(Br)c3)ncnc2cn1

IC50 [1]: 3240 nM
SMILES: OCCCNc1ccc2ncc(-c3ccccc3F)n2n1

IC50 [1]: 1560 nM
SMILES: Brc1ccc(Nc2ncnc3[nH]ncc23)cc1

IC50 [1]: 1350 nM
SMILES: c1ccc2cc(Nc3ncnc4[nH]ncc34)ccc2c1

IC50 [1]: 1530 nM
SMILES: CNc1ccc2ncc(-c3cccc(O)c3)n2n1

IC50 [1]: 5150 nM
SMILES: NC(=O)c1ccc(-c2cc(-c3ccccc3)cnc2N)cc1

IC50 [1]: 2930 nM
SMILES: OCCNc1ccc2ncc(-c3ccc(Cl)cc3)n2n1

IC50 [1]: 4090 nM
SMILES: COCCNc1ccc2ncc(-c3ccc(F)cc3)n2n1

IC50 [1]: 1090 nM
SMILES: Fc1cccc(Nc2ncnc3n[nH]cc23)c1

IC50 [1]: 2800 nM
SMILES: Brc1cccc(Nc2ncnc3cc4nc[nH]c4cc23)c1

inhibition [7]: 97% | inhibition [27]: 80%
SMILES: CCNc1nc(C)c(-c2ccnc(Nc3ccc(N4CCNCC4)cc3)n2)s1

IC50 [1]: 630 nM
SMILES: COc1cc2ncnc(Nc3cccc(Br)c3)c2cc1OC

IC50 [1]: 3800 nM
SMILES: c1cnn2c(-c3ccncc3)cnc2c1

IC50 [1]: 8170 nM
SMILES: O=c1[nH]cnc2cc3n[nH]cc3cc12

IC50 [1]: 4050 nM
SMILES: CNc1ccc2ncc(-c3ccc(F)cc3)n2n1

IC50 [1]: 2410 nM
SMILES: OCCCNc1ccc2ncc(-c3ccc(F)cc3)n2n1

IC50 [1]: 1620 nM
SMILES: COCCNc1ccc2ncc(-c3ccc(Cl)cc3)n2n1

IC50 [1]: 1030 nM
SMILES: Fc1ccc(Nc2ncnc3[nH]cnc23)cc1

IC50 [1]: 1710 nM
SMILES: c1cc(-c2cnc3sc(NCC4CC4)nn23)ccn1

IC50 [1]: 160 nM
SMILES: NC(=O)c1ccc(Nc2ncnc3[nH]cnc23)cc1

IC50 [1]: 120 nM
SMILES: COc1cc2ncnc(Nc3cc(Br)c(O)c(Br)c3)c2cc1OC

IC50 [1]: 580 nM
SMILES: Clc1ccc(Nc2ncnc3[nH]ncc23)cc1

IC50 [28]: 575 nM | IC50 [1]: 646 nM
SMILES: c1cc(-c2cc(C3CCNCC3)[nH]n2)ccn1

IC50 [1]: 850 nM
SMILES: COC(=O)c1ccc(Nc2[nH]cnc3ncnc2-3)cc1
